H69AR inhibit: proliferation blockers of H69AR lung cancer cells, primary screen, cell-based, human, 86K library. H69AR lung tumor viability, ATP luminescence, 72 h; active compounds read low. viability, % at 10 µM. 6% of 85,000 active. AID 598, 2007;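 active = viability at or below 40%; inactive = viability above 40%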;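 note: multidrug resistant small cell line overexpressing MRP-1 efflux transporter; 100% = mean luminescence of untreated control wells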
HUVEC inhibit: inhibitors of HUVEC proliferation, primary screen, cell-based, 384-well; CellTiter-Glo luminescence, 72 h; active compounds read low; 1.1% of 86,000 active; viability, % at 10 µM (by protocol);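 active = viability at or below 30%; inactive = viability above 30%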;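 note: 100% = median luminescence of DMSO-only cell control wells on each plate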
Fibroblast inh: antiproliferative effect on LL 47 fibroblasts – human, LL 47 cells, CellTiter-Glo luminescence, primary screen; viability, % at 10 µM; AID 719, 2007; 1.1% of 85,000 active; LL 47 human lung fibroblast viability, ATP luminescence; active compounds read low;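 active = viability at or below 50% in the single dose screen; inactive = viability above 50%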;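 note: compound exposure lasted 72 h before the ATP readout; 100% = median luminescence of untreated cell-only wells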
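Assay system: human lung fibroblast line LL 47, low passage. Input: 1,150 fibroblasts seeded per well. Times: overnight cell rest, 72 h compound treatment at 37 °C. Evaluation: % viability of median cell-only signal. Technique: luminescent ATP detection, CellTiter-Glo. Control set: cell-only wells, no compound.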
Jurkat tox 60K: cytotoxicity toward Jurkat T cells, primary screen, cytotoxicity control, cell-based, Jurkat E6.1, 60K MLSMR library. 1.2% of 56,000 active. AID 463, 2006. Jurkat E6.1 viability, ATP luminescence, 48 h. inhibition, % at 4 µM;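 active = inhibition above the mean inhibition of all tested compounds plus 3 SD, cut at about 28% in these data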
Active calls of the source: *. Rows were chosen to be rich in hits. Some 6.4% of all compounds tested hit in one or more screens of this group.

`Cc1cc(C)c(C(=O)COc2cccnc2[N+](=O)[O-])cc1C` gave H69AR inhibit 1.1*, HUVEC inhibit 85 and Fibroblast inh 79.
Cn1c(=O)c(=O)n(C)c2cc(S(=O)(=O)N3CCN(c4cccc(C(F)(F)F)c4)CC3)ccc21 was read as H69AR inhibit 84, HUVEC inhibit 68, Fibroblast inh 95 and Jurkat tox 60K -13.
For CCOC(=O)c1[nH]c2ccc(OC)cc2c1N=CN(C)C the results were H69AR inhibit 96, HUVEC inhibit 100, Fibroblast inh 106 and Jurkat tox 60K -5.
For CCCCCn1c(=O)[nH]c2cc(C(=O)N3CCN(Cc4ccc5c(c4)OCO5)CC3)ccc2c1=O the results were H69AR inhibit 9.3*, HUVEC inhibit 45 and Fibroblast inh 62.
For Cc1cc(/C=C(/C#N)c2cccc(F)c2)c(C)n1-c1cccnc1 the results were H69AR inhibit 64, HUVEC inhibit 90, Fibroblast inh 91 and Jurkat tox 60K 2.
`CCOc1ccc2nc(SCC(=O)N3CCCCCC3)c(C#N)cc2c1` gave H69AR inhibit 38*, HUVEC inhibit 91 and Jurkat tox 60K 3.
Screening Cc1nc2nc(SCC(=O)NCc3ccco3)nn2c(C)c1Cc1c(F)cccc1Cl returned H69AR inhibit 35*, HUVEC inhibit 68 and Fibroblast inh 98.
`Cc1ccc(-c2noc(CCC(=O)Nc3ccc4c(c3)OCO4)n2)cc1` gave H69AR inhibit 94, HUVEC inhibit 84, Fibroblast inh 95 and Jurkat tox 60K 4.
`Cc1csc2ncc(C(=O)Nc3ccccc3Cl)c(=O)n12` gave H69AR inhibit 29*, HUVEC inhibit 64, Fibroblast inh 82 and Jurkat tox 60K 4.
Screening O=C(NCc1ccccc1)c1c[nH]c2ccc(S(=O)(=O)Nc3ccc4c(c3)OCCO4)cc2c1=O returned H69AR inhibit 95, HUVEC inhibit 75, Fibroblast inh 95 and Jurkat tox 60K 7.
`CN(C)S(=O)(=O)n1cnc2ccccc21` gave H69AR inhibit 95, HUVEC inhibit 90 and Fibroblast inh 101.
Screening CCOC(=O)c1cnc(-n2nc(C)cc2C)nc1NCc1ccc2c(c1)OCO2 returned H69AR inhibit 56, HUVEC inhibit 24*, Fibroblast inh 92 and Jurkat tox 60K 2.
For CCOC(=O)c1c(NC(=O)CSc2nnc(C)s2)sc2c1CCC(C)C2 (configuration not stated) the results were H69AR inhibit 44, HUVEC inhibit 94 and Fibroblast inh 95.
Screening COc1cc(OC)cc(C(=O)NCCNC(=O)c2ccco2)c1 returned H69AR inhibit 89, HUVEC inhibit 97 and Fibroblast inh 104.
COc1ccc(OC)c(CCNC(=O)Cn2sc3nc(C)cc(C)c3c2=O)c1 was read as H69AR inhibit 0.0*, HUVEC inhibit 77, Fibroblast inh 31* and Jurkat tox 60K -2.
Screening COc1ccc(-c2noc(-c3ccc(Br)o3)n2)cc1OC returned H69AR inhibit 81, HUVEC inhibit 29*, Fibroblast inh 88 and Jurkat tox 60K -7.
CCCN1C(=O)C(O)(CC(=O)c2ccc3c(c2)OCCO3)c2ccccc21 (configuration not stated) was read as H69AR inhibit 17*, HUVEC inhibit 96, Fibroblast inh 95 and Jurkat tox 60K 0.
Cc1ccc(/C(O)=C2/C(=O)C(=O)N(CCN3CCOCC3)C2c2cccs2)cc1 (configuration not stated) was read as H69AR inhibit 100, HUVEC inhibit 97 and Fibroblast inh 102.
`CC(C)n1c(SCC(=O)Nc2nc3ccccc3s2)nc2c1c(=O)n(C)c(=O)n2C` gave H69AR inhibit 29*, HUVEC inhibit 69 and Fibroblast inh 96.
CCN(CC)c1ccc(C(=O)n2cnc3ccccc32)cc1 was read as H69AR inhibit 21*, HUVEC inhibit 75, Fibroblast inh 88 and Jurkat tox 60K 31.
